# Assay results from different studies.
# Lines come from different studies, so protocols differ.
# Target: Vascular endothelial growth factor receptor 2 (KDR, Homo sapiens, UniProt P35968)
Structure (SMILES),test,conditions,remaining binding
COc1ncc2cc3ccccc3nc2c1C#N,"cell-free assay, competition with immobilised ligand",5 µM,100%
O=C(NCC1CCOCC1)c1n[nH]cc1NC(=O)c1c(F)cccc1F,"binding, competition with immobilised ligand",1 µM,82%
C[C@@H]1CN(c2ccc3ncc(-c4ccc5[nH]nc(C6CC6)c5c4)n3n2)C[C@H](C)O1,"binding, competition with immobilised ligand",0.5 µM,100%
CN(C)c1ncc(F)c(-c2cnn3ncccc23)n1,binding,1 µM,75%
Nc1cnc(N2CCc3cc(S(=O)(=O)Nc4c(F)cc(Cl)cc4F)cc(N4CCCC4=O)c32)nc1,"cell-free assay, competition with immobilised ligand",1 µM,81%
CN(CCCC(F)(F)F)c1nccc(-c2cnn3ncccc23)n1,binding,1 µM,100%
O=C(c1ccc(Nc2ncc(Cl)c(-c3cc4ccccc4s3)n2)cc1)N1CCC(N2CCCC2)CC1,"binding, competition with immobilised ligand",1 µM,12%
Nc1ncc2c(n1)-c1c([nH]c3ccc(C#CC4CC4)cc13)CCCC2,"binding, competition with immobilised ligand",1 µM,90%
N[C@H]1CCN(c2nccc(-c3cnn4ncccc34)n2)C1,binding,1 µM,100%
CC(=O)C1=C(C)N(c2cccc(C(F)(F)F)c2)C(=O)N[C@@H]1c1ccc(C#N)nc1,"cell-free assay, competition with immobilised ligand",1 µM,84%
O=C(NCCCN1CCOCC1)c1ccc(Nc2nccc(-c3cc4ccccc4s3)n2)cc1,"binding, competition with immobilised ligand",1 µM,72%
c1cncc(-c2cccc(Nc3nccc(NC4CCCCC4)n3)c2)c1,"binding, competition with immobilised ligand",10 µM,69%
CNC(=O)[C@@H]1CC[C@@H](n2c(-c3ccc4cnccc4c3)nc3ccc(C(=O)NCc4cccc(C(N)=O)c4)cc32)C1,"binding, competition with immobilised ligand",1 µM,69%
Cc1cc(-n2nc(Cc3cc(F)cc(C(F)(F)F)c3)nc2C)ccc1C(N)=O,"cell-free assay, competition with immobilised ligand",1 µM,100%
C=CC(=O)N1CCC(C(=O)NCC(=O)N2CCN(c3nc(-c4cnc(N)nc4C(F)F)nc(N4CCOCC4)n3)CC2)CC1,"binding, competition with immobilised ligand",1 µM,81%
COc1ccc2c(O[C@@H]3C[C@H]4C(=O)N[C@]5(C(=O)O)CC5/C=C\CCCCC[C@H](NC(=O)OC5CCCC5)C(=O)N4C3)cc(-c3csc(NC(=O)C(C)C)n3)nc2c1C (stereo partly shown),"cell-free assay, competition with immobilised ligand",1 µM,83%
FC(F)(F)Oc1cccc(-c2cnc3ccc(-c4ccncc4)nn23)c1,"cell-free assay, competition with immobilised ligand",5 µM,18%
O=C(NCCCC1CCCCC1)c1ccc(CNC(=O)c2cnn(-c3ccccc3)c2C(F)(F)F)cc1,"cell-free assay, competition with immobilised ligand",0.1 µM,97%
CN(C)c1nccc(-c2cnc3ncccn23)n1,binding,1 µM,90%
O=C(Nc1cnc(Oc2ccc(F)cc2)nc1)N1CCc2ncccc2[C@@H]1c1ccc(F)cc1,"cell-free assay, competition with immobilised ligand",1 µM,88%
C[C@@H]1CCN(c2nccc(-c3cnn4ncccc34)n2)C1,binding,1 µM,87%
CCC(=O)N[C@@H]1CC[C@H](C(=O)N(C)c2ccc(-c3nc4ccccc4o3)cc2)C1,"cell-free assay, competition with immobilised ligand",1 µM,77%
Cc1cnn2ncc(-c3ccnc(N(C)C)n3)c2c1,binding,1 µM,96%
O=C(O)[C@H]1[C@H](Cn2nnc3ccccc3c2=O)CC[C@@H]1C(=O)c1ccc(OCCC2CCOCC2)cc1,"cell-free assay, competition with immobilised ligand",1 µM,88%
Cc1cnc(Nc2ccc(C(=O)N3CCC(N4CCCC4)CC3)cc2)nc1-c1cc2ccccc2s1,"binding, competition with immobilised ligand",1 µM,4.3%
